Results published in ChEMBL document CHEMBL3085723, “Design, synthesis and discovery of picomolar selective α4β2 nicotinic acetylcholine receptor ligands” (J Med Chem, 2013).
The source made the active and inactive calls. No cut-off for these calls is given here.

Experiments:
[1] = biological target: T1, Neuronal acetylcholine receptor; alpha3/beta4 (Rattus norvegicus, UniProt P04757+P12392); test: Displacement of [3H]epibatidine from rat alpha3beta4 nAChR expressed in HEK293 cells after 4 hrs; format: cell-based
T1 sequence (P04757 whole entry): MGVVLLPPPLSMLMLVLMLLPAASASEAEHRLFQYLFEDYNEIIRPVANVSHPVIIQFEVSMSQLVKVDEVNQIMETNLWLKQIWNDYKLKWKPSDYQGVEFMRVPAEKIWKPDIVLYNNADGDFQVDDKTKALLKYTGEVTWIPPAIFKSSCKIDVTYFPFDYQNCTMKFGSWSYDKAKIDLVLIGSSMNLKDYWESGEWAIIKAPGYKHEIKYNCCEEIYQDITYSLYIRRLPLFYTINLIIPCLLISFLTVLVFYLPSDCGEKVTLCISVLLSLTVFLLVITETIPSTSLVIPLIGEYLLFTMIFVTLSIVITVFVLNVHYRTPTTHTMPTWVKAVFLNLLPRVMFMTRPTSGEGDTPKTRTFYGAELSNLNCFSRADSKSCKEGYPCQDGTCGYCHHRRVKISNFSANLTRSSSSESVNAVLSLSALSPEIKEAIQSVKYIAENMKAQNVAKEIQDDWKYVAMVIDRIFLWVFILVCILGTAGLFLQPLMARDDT
T1 sequence (P12392 whole entry): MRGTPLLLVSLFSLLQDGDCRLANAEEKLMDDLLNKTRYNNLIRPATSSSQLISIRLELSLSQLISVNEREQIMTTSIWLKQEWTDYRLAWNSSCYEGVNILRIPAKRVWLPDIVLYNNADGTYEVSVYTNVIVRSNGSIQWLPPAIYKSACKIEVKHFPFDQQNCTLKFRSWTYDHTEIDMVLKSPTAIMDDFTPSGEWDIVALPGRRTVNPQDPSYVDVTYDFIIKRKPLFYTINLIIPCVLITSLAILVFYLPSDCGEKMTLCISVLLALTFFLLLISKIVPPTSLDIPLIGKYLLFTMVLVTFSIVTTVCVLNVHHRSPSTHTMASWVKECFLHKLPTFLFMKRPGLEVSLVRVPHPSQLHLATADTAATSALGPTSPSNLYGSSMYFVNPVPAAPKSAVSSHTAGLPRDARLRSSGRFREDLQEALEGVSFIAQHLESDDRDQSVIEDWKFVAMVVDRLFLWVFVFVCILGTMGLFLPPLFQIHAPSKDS
Procedure, shortened: (§1)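 Membranes from stably transfected cells or rat forebrain, homogenized in 50 mM Tris·HCl, pH 7.4, at 4 °C and pelleted at 36000g. […] Separation by vacuum filtration on PEI-treated GF/C filters. Ki reported.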

[2] = Fraction unbound in rat brain homogenate at 5 uM after 4 hrs equilibrium dialysis method; format: ADME, tissue-based
Procedure, shortened: (§2)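 Test agent at 5 μM incubated in rat plasma or brain homogenate. Dialysed against PBS in a RED equilibrium dialysis device for 4 h, both sides quantified by LC/MS/MS. Unbound fraction from protein-containing vs protein-free concentrations. Brain value corrected for homogenate dilution factor D.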

[3] = biological target: Neuronal acetylcholine receptor; alpha2/beta2 (Rattus norvegicus, UniProt P12389+P12390); test: Displacement of [3H]epibatidine from rat alpha2beta2 nAChR expressed in HEK293 cells after 4 hrs; format: cell-based; procedure, shortened: as §1
Neuronal acetylcholine receptor; alpha2/beta2, sequence (P12389 whole entry): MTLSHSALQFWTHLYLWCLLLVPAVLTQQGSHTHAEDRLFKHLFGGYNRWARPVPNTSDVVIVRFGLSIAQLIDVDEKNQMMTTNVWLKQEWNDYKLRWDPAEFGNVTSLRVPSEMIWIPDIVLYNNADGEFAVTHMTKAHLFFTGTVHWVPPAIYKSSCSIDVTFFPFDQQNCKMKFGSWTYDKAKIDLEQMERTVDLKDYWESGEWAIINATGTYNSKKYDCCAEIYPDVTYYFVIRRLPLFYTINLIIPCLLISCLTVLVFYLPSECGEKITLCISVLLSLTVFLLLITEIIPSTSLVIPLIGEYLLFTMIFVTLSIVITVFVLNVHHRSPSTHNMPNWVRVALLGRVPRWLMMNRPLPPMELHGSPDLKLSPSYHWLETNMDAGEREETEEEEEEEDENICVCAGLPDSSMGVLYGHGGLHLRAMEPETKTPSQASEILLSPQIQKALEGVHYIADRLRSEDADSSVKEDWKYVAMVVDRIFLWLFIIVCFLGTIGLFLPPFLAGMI
Neuronal acetylcholine receptor; alpha2/beta2, sequence (P12390 whole entry): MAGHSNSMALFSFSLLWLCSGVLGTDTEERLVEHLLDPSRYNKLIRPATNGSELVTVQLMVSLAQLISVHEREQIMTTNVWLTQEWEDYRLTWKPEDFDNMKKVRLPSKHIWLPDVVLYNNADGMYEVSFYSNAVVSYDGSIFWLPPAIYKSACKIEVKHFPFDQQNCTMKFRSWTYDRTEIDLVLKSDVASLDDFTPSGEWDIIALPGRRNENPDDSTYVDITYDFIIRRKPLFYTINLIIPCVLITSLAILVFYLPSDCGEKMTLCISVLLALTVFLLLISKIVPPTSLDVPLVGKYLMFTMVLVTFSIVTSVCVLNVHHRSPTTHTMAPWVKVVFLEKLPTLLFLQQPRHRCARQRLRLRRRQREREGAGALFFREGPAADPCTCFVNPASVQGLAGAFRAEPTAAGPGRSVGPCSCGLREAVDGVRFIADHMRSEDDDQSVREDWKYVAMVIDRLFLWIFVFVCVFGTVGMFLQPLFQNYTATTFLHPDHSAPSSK

[4] = biological target: Neuronal acetylcholine receptor; alpha3/beta2 (Rattus norvegicus, UniProt P04757+P12390); test: Displacement of [3H]epibatidine from rat alpha3beta2 nAChR expressed in HEK293 cells after 4 hrs; format: cell-based; procedure, shortened: as §1
Neuronal acetylcholine receptor; alpha3/beta2, sequence (P04757 whole entry): as the sequence (P04757 whole entry) above
Neuronal acetylcholine receptor; alpha3/beta2, sequence (P12390 whole entry): as the sequence (P12390 whole entry) above

[5] = Displacement of [3H]epibatidine from nAChR in rat forebrain; format: tissue-based; procedure, shortened: as §1
[6] = biological target: Neuronal acetylcholine receptor subunit alpha-7 (Rattus norvegicus, UniProt Q05941); test: Displacement of [3H]epibatidine from rat alpha7 nAChR expressed in HEK293 cells after 4 hrs; format: cell-based
Neuronal acetylcholine receptor subunit alpha-7, sequence (Q05941 whole entry): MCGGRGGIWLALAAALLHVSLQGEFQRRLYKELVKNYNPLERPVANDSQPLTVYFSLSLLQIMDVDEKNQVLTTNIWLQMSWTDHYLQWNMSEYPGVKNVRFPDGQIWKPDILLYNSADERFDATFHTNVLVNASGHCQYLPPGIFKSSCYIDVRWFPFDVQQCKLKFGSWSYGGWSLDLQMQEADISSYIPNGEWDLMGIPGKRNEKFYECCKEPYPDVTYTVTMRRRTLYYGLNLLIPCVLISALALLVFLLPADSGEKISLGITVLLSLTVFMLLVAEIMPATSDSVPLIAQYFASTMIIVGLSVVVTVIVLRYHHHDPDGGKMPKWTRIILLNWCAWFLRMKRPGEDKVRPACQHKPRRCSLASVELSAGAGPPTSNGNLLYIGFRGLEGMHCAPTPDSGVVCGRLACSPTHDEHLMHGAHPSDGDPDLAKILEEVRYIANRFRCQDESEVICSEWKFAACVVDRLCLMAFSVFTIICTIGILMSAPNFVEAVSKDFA
Procedure, shortened: (§3)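 Membranes from stably transfected cells or rat forebrain, homogenized in 50 mM Tris·HCl, pH 7.4, at 4 °C and pelleted at 36000g. Separation by vacuum filtration on PEI-treated GF/C filters. Ki reported.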

[7] = Fraction unbound in rat plasma at 5 uM after 4 hrs by equilibrium dialysis method; format: ADME, cell-free; procedure, shortened: as §2
[8] = biological target: T1, Neuronal acetylcholine receptor; alpha3/beta4; test: Antagonist activity at rat alpha3beta4 nAChR expressed in HEK293 cells assessed as inhibition of nicotine-induced [86Rb+] efflux preincubated for 10 mins before nicotine exposure by liquid scintillation counting; format: cell-based
[9] = biological target: Neuronal acetylcholine receptor; alpha3/beta4 (Rattus norvegicus) (UniProt P04757+P12392); test: Agonist activity at rat alpha3beta4 nAChR expressed in HEK293 cells assessed as stimulation of [86Rb+] efflux after 2 mins by liquid scintillation counting relative to nicotine; format: cell-based
Procedure, shortened: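 Rat α3β4 stably expressed in HEK 293 (KXα3β4R2) cultured in MEM/10% FBS, 37 °C, 5% CO2; plated on poly-D-lysine, grown 18–24 h. Loaded with 86Rb+ (2 μCi/mL) 4 h at 37 °C, washed in HEPES buffer pH 7.4, then exposed 2 min to eight ligand concentrations.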

[10] = biological target: Neuronal acetylcholine receptor; alpha4/beta4 (Rattus norvegicus, UniProt P09483+P12392); test: Displacement of [3H]epibatidine from rat alpha4beta4 nAChR expressed in HEK293 cells after 4 hrs; format: cell-based; procedure, shortened: as §1
Neuronal acetylcholine receptor; alpha4/beta4, sequence (P09483 whole entry): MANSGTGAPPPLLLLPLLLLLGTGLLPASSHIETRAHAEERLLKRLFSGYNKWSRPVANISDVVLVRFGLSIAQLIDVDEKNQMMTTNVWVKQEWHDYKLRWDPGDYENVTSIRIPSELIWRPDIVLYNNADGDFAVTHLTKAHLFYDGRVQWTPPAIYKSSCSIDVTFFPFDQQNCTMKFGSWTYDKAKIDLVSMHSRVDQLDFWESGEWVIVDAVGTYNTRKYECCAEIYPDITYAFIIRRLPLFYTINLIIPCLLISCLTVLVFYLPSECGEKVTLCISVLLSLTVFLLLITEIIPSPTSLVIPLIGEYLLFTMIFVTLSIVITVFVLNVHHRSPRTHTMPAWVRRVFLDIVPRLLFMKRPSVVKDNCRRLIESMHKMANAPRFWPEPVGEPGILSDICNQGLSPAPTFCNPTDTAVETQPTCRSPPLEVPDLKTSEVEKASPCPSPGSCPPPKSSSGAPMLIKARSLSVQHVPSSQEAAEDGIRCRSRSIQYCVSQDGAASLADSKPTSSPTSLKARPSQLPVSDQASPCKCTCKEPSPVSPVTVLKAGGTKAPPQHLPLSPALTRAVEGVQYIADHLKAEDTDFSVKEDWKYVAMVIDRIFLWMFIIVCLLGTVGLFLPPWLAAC
Neuronal acetylcholine receptor; alpha4/beta4, sequence (P12392 whole entry): as the sequence (P12392 whole entry) above

[11] = biological target: Neuronal acetylcholine receptor; alpha2/beta4 (Rattus norvegicus, UniProt P12389+P12392); test: Displacement of [3H]epibatidine from rat alpha2beta4 nAChR expressed in HEK293 cells after 4 hrs; format: cell-based; procedure, shortened: as §1
Neuronal acetylcholine receptor; alpha2/beta4, sequence (P12389 whole entry): as the sequence (P12389 whole entry) above
Neuronal acetylcholine receptor; alpha2/beta4, sequence (P12392 whole entry): as the sequence (P12392 whole entry) above

[12] = biological target: T2, Neuronal acetylcholine receptor; alpha4/beta2 (Homo sapiens, UniProt P17787+P43681); test: Displacement of [3H]epibatidine from human alpha4beta2 nAChR after 4 hrs by cell-based assay; procedure, shortened: as §3
T2 sequence (P17787 whole entry): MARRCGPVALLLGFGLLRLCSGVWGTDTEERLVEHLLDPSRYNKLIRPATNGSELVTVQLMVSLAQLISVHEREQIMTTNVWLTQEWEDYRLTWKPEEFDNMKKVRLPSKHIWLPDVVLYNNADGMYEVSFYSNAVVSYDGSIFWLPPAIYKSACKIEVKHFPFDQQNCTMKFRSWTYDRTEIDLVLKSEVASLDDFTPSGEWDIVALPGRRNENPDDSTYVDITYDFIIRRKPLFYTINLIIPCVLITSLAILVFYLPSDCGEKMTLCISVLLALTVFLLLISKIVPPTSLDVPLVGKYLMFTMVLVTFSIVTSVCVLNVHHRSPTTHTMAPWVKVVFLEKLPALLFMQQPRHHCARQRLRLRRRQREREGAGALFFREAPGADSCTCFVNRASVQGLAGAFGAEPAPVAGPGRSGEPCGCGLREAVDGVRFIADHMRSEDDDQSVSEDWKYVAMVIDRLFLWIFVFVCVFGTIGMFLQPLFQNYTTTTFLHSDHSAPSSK
T2 sequence (P43681 whole entry): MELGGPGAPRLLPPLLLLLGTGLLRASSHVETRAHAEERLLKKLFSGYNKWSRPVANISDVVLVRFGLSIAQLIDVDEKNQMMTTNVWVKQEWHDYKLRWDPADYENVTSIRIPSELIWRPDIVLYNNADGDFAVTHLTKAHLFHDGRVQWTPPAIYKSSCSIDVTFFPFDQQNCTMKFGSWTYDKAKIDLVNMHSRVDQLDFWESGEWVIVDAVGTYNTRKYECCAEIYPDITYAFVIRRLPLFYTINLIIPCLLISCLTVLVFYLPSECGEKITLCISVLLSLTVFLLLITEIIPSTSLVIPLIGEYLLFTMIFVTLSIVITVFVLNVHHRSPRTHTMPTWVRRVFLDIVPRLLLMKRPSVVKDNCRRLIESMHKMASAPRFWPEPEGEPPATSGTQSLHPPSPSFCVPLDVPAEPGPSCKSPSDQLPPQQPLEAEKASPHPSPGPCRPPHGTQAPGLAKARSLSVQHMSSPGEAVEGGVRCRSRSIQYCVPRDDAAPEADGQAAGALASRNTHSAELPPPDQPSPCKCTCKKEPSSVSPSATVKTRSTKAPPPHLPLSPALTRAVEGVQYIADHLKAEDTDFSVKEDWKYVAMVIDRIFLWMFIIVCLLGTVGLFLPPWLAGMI

HEK293 = test: Selectivity ratio of Ki for rat alpha3beta4 nAChR expressed in HEK293 cells to Ki for human alpha4beta2 nAChR; format: cell-based
Homo sapiens [13] = organism: Homo sapiens; test: Selectivity ratio of Ki for 5HT-1A receptor (unknown origin) to Ki for human alpha4beta2 nAChR
Rattus norvegicus [14] = test: Effect on locomotor activity in Sprague-Dawley rat assessed as increase in activity at 0.3 to 3 mg/kg, sc administered on successive days 10 mins prior to test measured for 1 hr relative to vehicle-treated control; format: functional, organism-based
Procedure, shortened: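 Separate group of young adult female Sprague-Dawley rats (N = 12), group-housed with free food. Dosed sc at 0, 0.3, 1 or 3 mg/kg in saline 10 min before a 1 h figure-eight maze session, counterbalanced, ≥2 days apart, each dose given once. Activity counted as infrared photobeam breaks in 5 min blocks.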

Homo sapiens [15] = organism: Homo sapiens; test: Selectivity ratio of Ki for KOR (unknown origin) to Ki for human alpha4beta2 nAChR
Homo sapiens [16] = organism: Homo sapiens; test: Selectivity ratio of Ki for dopaminergic D1 receptor (unknown origin) to Ki for human alpha4beta2 nAChR
Rattus norvegicus [17] = test: Antiaddiction activity in Sprague-Dawley rat assessed as decrease in nicotine intravenous self-administration at 3 mg/kg, sc […] relative to vehicle-treated control; format: functional, organism-based; parameters: dose 3 mg/kg
Homo sapiens [18] = organism: Homo sapiens; test: Selectivity ratio of Ki for sigma 2 receptor (unknown origin) to Ki for human alpha4beta2 nAChR
[19] = biological target: T2, Neuronal acetylcholine receptor; alpha4/beta2; test: Agonist activity at human alpha4beta2 nAChR assessed as stimulation of [86Rb+] efflux after 2 mins by cell-based liquid scintillation counting
Homo sapiens [20] = organism: Homo sapiens; test: Selectivity ratio of Ki for NET (unknown origin) to Ki for human alpha4beta2 nAChR
[21] = biological target: T2, Neuronal acetylcholine receptor; alpha4/beta2; test: Ratio of varenicline IC50 to compound IC50 for human alpha4beta2 nAChR assessed as inhibition of nicotine-induced [86Rb+] efflux preincubated for 10 mins before nicotine exposure by liquid scintillation counting; format: protein-complex assay
Procedure, shortened: (§4)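 Human α4β2 (YXα4β2H1 cells), ⁸⁶Rb⁺-loaded. […] IC50(10′) by nonlinear regression, and the ratio taken between reference and test IC50.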

[22] = biological target: T2, Neuronal acetylcholine receptor; alpha4/beta2; test: Ratio of nicotine IC50 to compound IC50 for human alpha4beta2 nAChR assessed as inhibition of nicotine-induced [86Rb+] efflux preincubated for 10 mins before nicotine exposure by liquid scintillation counting; format: protein-complex assay; procedure, shortened: as §4
Homo sapiens [23] = organism: Homo sapiens; test: Selectivity ratio of Ki for 5HT-1C receptor (unknown origin) to Ki for human alpha4beta2 nAChR
Homo sapiens [24] = organism: Homo sapiens; test: Selectivity ratio of Ki for DAT (unknown origin) to Ki for human alpha4beta2 nAChR
[25] = biological target: T2, Neuronal acetylcholine receptor; alpha4/beta2; test: Agonist activity at human alpha4beta2 nAChR assessed as stimulation of [86Rb+] efflux after 2 mins by cell-based liquid scintillation counting relative to nicotine
Homo sapiens [26] = organism: Homo sapiens; test: Selectivity ratio of Ki for alpha2C adrenergic receptor (unknown origin) to Ki for human alpha4beta2 nAChR
Rattus norvegicus [27] = test: Antiaddiction activity in Sprague-Dawley rat assessed as decrease in nicotine intravenous self-administration at 3 mg/kg, sc administered on successive days 10 mins prior to test measured at 15 mins time period each session relative to vehicle-treated control; format: functional, organism-based; parameters: dose 3 mg/kg
Procedure, shortened: (§5)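 Young adult female Sprague-Dawley rats (N = 15), singly housed on a reverse 12:12 cycle. […] Drug at 0, 0.3, 1 or 3 mg/kg sc in saline (1 mL/kg), 10 min pretest, counterbalanced, ≥2 days apart. Each dose given twice. Infusions analysed per session and per 15 min period.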

[28] = biological target: T2, Neuronal acetylcholine receptor; alpha4/beta2; test: Agonist activity at human alpha4beta2 nAChR assessed as induction of inward current by whole-cell voltage clamp analysis relative to acetylcholine; format: protein-complex assay
Procedure, shortened: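 Whole-cell voltage clamp at −70 mV on YXα4β2H1 cells pretreated with 1 mM carbachol for 48 h. Pipette K-gluconate/EGTA/ATP/GTP solution, pH 7.2. Perfusion saline pH 7.4 at 24 °C. Test agent 200 nM applied by bath. Current normalized to two stable prior 32 μM ACh responses given 5 min apart. n = 3 cells.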

Rattus norvegicus [29] = test: Antiaddiction activity in Sprague-Dawley rat assessed as decrease in nicotine intravenous self-administration at 0.3 to 1 mg/kg, sc administered on successive days 10 mins prior to test relative to vehicle-treated control; format: functional, organism-based; procedure, shortened: as §5
Homo sapiens [30] = organism: Homo sapiens; test: Selectivity ratio of Ki for SERT (unknown origin) to Ki for human alpha4beta2 nAChR
Homo sapiens [31] = organism: Homo sapiens; test: Selectivity ratio of Ki for 5HT-1B receptor (unknown origin) to Ki for human alpha4beta2 nAChR

Row | Compound | Ki [1] | fraction unbound at 4 h, 5 µM [2] | Ki [3] | Ki [4] | Ki [5] | Ki [6] | fraction unbound at 4 h, 5 µM [7] | IC50 [8] | Ki [10] | Ki [11] | Ki [12] | Ratio Ki (HEK293) | other results
1 | c1cnc2cc3c(cc2n1)[C@@H]1CNC[C@H]3C1 [VARENICLINE] | 0.46 µM | 0.897 | 0.22 nM | 1.9 nM | 0.71 nM | 0.062 µM | 0.709 | > 10 µM | 15 nM | 71 nM | – | – | Emax [9]: 82%
2 | CCCNCCOc1cncc(C#Cc2ccccc2)c1 | > 500 µM | – | > 5000 nM | > 10000 nM | > 50000 nM | > 25 µM | – | – | > 50000 nM | > 250000 nM | > 1000 nM | – | –
3 | c1ccc(-c2cncc(OC[C@@H]3CCN3)c2)cc1 | 1.3 µM | – | 0.22 nM | 5 nM | 1.1 nM | 11 µM | – | – | 6.2 nM | 36 nM | 0.14 nM | 9280 | –
4 | C(#Cc1cncc(OCC2CCC2)c1)c1ccccc1 | > 1000 µM | – | > 100000 nM | > 25000 nM | > 100000 nM | > 250 µM | – | – | > 500000 nM | > 50000 nM | > 100000 nM | – | –
5 | CC(C)NCC(O)COc1cccc2ccccc12 (stereo not given) [PROPRANOLOL] | – | – | – | – | – | – | 0.0961 | – | – | – | – | – | –
6 | C(#Cc1cncc(OC[C@@H]2CCN2)c1)c1ccccc1 | 0.64 µM | 0.0121 | 0.11 nM | 0.53 nM | 0.5 nM | – | 0.084 | > 10 µM | 11 nM | 58 nM | 0.049 nM | 13000 | Ratio Ki (Homo sapiens [13]): > 3000; Activity (Rattus norvegicus [14]): Active; Ratio Ki (Homo sapiens [15]): > 3000; Ratio Ki (Homo sapiens [16]): > 3000; Activity (Rattus norvegicus [17]): Active; Ratio Ki (Homo sapiens [18]): > 3000; EC50 [19]: 10 nM; Ratio Ki (Homo sapiens [20]): > 3000; Ratio IC50 [21]: 6; Ratio IC50 [22]: 23; Ratio Ki (Homo sapiens [23]): > 3000; Ratio Ki (Homo sapiens [24]): > 3000; Emax [25]: 24%; Ratio Ki (Homo sapiens [26]): > 3000; Activity (Rattus norvegicus [27]): Active; Activity [28]: 12.6%; Activity (Rattus norvegicus [29]): inactive; Ratio Ki (Homo sapiens [30]): > 3000; Ratio Ki (Homo sapiens [31]): > 3000
7 | O=C(CCCN1CCC(O)(c2ccc(Cl)cc2)CC1)c1ccc(F)cc1 [HALOPERIDOL] | – | 0.016 | – | – | – | – | – | – | – | – | – | – | –
8 | OCCCCC#Cc1cncc(OC[C@@H]2CCN2)c1 | – | 0.598 | – | – | 0.17 nM | – | 0.751 | > 10 µM | – | – | 0.062 nM | 31000 | Emax [25]: 40%
